Activity calls are given as the source filed them. No cut-off for these calls is given here.
How the values were obtained:
[1] = Inhibition of sheep brain dynamin 1 GTPase activity by malachite green GTPase assay; set-up: species or system Ovis aries
Procedure, shortened: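 Buffer: 5 mM Tris pH 7.4, 10 mM NaCl, 2 mM Mg2+, 0.05% Tween 80, leupeptin, PMSF. GTP 0.3 mM, 30 min at 37 °C. Stopped with EDTA, malachite green added, A650 read against a phosphate standard. IC50 is the mean of at least three experiments in duplicate.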

[2] = organism: Ovis aries; assay: Inhibition of sheep brain dynamin 1 GTPase activity at 300 uM by malachite green GTPase assay
[3] = system: U2OS; assay: Toxicity against human U2OS cells assessed as effect on cell morphology after 30 mins; type: cell-based; settings: 0.5 h
[4] = target: T1, Dynamin-2 (Homo sapiens) (UniProt P50570); assay: Inhibition of dynamin 2-mediated endocytosis internalization of Texas red-transferrin in human U2OS cells at 100 uM pretreated for 30 mins; type: cell-based
T1 sequence (whole entry): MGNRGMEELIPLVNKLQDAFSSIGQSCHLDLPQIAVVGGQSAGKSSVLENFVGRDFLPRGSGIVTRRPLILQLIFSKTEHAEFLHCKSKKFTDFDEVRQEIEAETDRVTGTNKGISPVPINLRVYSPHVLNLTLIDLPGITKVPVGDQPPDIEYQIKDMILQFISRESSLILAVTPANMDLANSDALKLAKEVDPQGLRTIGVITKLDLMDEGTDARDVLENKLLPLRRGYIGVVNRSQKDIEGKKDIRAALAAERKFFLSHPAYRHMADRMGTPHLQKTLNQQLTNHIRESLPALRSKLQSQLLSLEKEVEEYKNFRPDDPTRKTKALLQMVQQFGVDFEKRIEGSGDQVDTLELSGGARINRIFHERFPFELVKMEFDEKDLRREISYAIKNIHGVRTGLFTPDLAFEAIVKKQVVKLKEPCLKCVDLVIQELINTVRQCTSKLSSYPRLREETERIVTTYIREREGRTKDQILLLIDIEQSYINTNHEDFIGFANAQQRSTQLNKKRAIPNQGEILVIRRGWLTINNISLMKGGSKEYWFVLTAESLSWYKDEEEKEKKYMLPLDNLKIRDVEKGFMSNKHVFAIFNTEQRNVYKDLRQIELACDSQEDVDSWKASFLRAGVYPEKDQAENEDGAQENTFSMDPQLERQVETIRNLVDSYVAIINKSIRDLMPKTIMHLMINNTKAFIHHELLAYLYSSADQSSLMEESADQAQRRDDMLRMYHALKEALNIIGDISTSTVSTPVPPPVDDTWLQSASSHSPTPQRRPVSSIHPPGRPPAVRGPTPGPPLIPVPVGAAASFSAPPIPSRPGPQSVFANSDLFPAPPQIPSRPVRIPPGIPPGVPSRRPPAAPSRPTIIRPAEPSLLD
Procedure, shortened: (§1)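 U2OS cells in DMEM/10% FCS on fibronectin-coated wells, serum-starved overnight (16 h). Preincubated 30 min with drug or vehicle, then Tf-Texas Red 4 µg/mL for 8 min at 37 °C. Ice-cold acid wash (0.2 M acetic acid/0.5 M NaCl, pH 2.8) strips surface Tf. Cells fixed in 4% PFA and DAPI-stained, and internalized Tf-TxR imaged by fluorescence microscopy. Final DMSO at most 1%.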

[5] = target: T1, Dynamin-2 (Homo sapiens); assay: Inhibition of dynamin 2-mediated endocytosis internalization of Texas red-transferrin in human U2OS cells at 30 uM pretreated for 30 mins; type: cell-based; procedure, shortened: as §1
[6] = organism: Ovis aries; assay: Uncompetitive inhibition of sheep brain dynamin 1 GTPase activity using variable GTP level by kinetic assay; type: tissue-based
Procedure, shortened: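 Malachite green Pi release assay with PS-stimulated sheep brain dynamin I (20 nM) at 37 °C for 30 min, with GTP substrate varied in the presence of inhibitor. Vmax and Km were obtained by nonlinear Michaelis–Menten fitting, then the data were replotted as Lineweaver–Burk to assign the inhibition mode.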

[7] = Toxicity against mouse NIH/3T3 cells assessed as cell viability at 10 uM by trypan blue exclusion method; type: cell-based, NIH3T3; settings: read-out: Activity
Procedure, shortened: (§2)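 Cells seeded at 1 × 10⁵ per 10 cm dish. From 24 h after seeding, exposed continuously for 7 days to drug (10 µM) or 0.5% DMSO vehicle. Floating and adherent cells collected, and viability scored by Trypan Blue exclusion on an automated analyzer. Cell lines: hTert breast stromal fibroblasts, two primary skin fibroblast lines, a primary myoblast line, NIH3T3.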

[8] = Toxicity against human fibroblasts assessed as cell viability at 10 uM by trypan blue exclusion method; type: cell-based, Fibroblast; settings: read-out: Activity; procedure, shortened: as §2

Structure (SMILES)	IC50 [1] [µM]	inhibition [2]	also measured
CCCCNC(=O)/C(C#N)=C/c1c(C)n(CCN(C)C)c2ccccc12	300	–	–
CN(C)CCCn1cc(CC(=O)O)c2ccccc21	–	inactive	–
CCCCCCNC(=O)/C(C#N)=C/c1c(C)n(CCN(C)C)c2ccccc12	7.69	–	–
CCCCCCNC(=O)/C(C#N)=C/c1c(C)[nH]c2ccccc12	–	inactive	–
CCCCCCCCCCCCNC(=O)/C(C#N)=C/c1c(C)[nH]c2ccccc12	–	inactive	–
CCCNC(=O)/C(C#N)=C/c1c(C)n(CCCN(C)C)c2ccccc12	–	inactive	–
CN(C)CCCn1cc(C2=C(c3c[nH]c4ccccc34)C(=O)NC2=O)c2ccccc21 [GF-109203]	100	–	–
CN(C)CCn1ccc2ccccc21	300	–	–
CN(C)CCCn1cc(CCC(=O)O)c2ccccc21	143	–	–
CN(C)CCCn1ccc2ccccc21	300	–	–
CN(C)CCn1cc(CCC(=O)O)c2ccccc21	131	–	–
Cc1[nH]c2ccccc2c1/C=C(\C#N)C(=O)NC1CCCCC1	–	inactive	–
Cc1c(/C=C(\C#N)C(=O)NC2CCCCC2)c2ccccc2n1CCCN(C)C	300	–	–
Cc1c(/C=C(\C#N)C(=O)NCc2ccccc2)c2ccccc2n1CCCN(C)C	201	–	–
CCCCNC(=O)/C(C#N)=C/c1c(C)n(CCCN(C)C)c2ccccc12	–	inactive	–
Cc1cc2ccccc2n1CCN(C)C	300	–	–
CCNC(=O)/C(C#N)=C/c1c(C)n(CCN(C)C)c2ccccc12	–	inactive	–
CCCCCCCCCCCCCCNC(=O)/C(C#N)=C/c1c(C)[nH]c2ccccc12	–	inactive	–
COc1ccc(CNC(=O)/C(C#N)=C/c2c(C)n(CCCN(C)C)c3ccccc23)cc1	222	–	–
Cc1cc2ccccc2n1CCCN(C)C	300	–	–
CCCCCCCCCCNC(=O)/C(C#N)=C/c1c(C)n(CCN(C)C)c2ccccc12	10.1	–	Activity [3]: Non-toxic; Activity [4]: Active
Cc1c(/C=C(\C#N)C(=O)NCc2ccccc2)c2ccccc2n1CCN(C)C	196	–	–

Structure (SMILES)	IC50 [1] [µM]	inhibition [2]	also measured
COc1ccc(CNC(=O)/C(C#N)=C/c2c(C)[nH]c3ccccc23)cc1	–	inactive	–
CCCCCCCCCCCCCCNC(=O)/C(C#N)=C/c1c(C)n(CCCN(C)C)c2ccccc12	52	–	–
Cc1c(C=O)c2ccccc2n1CCN(C)C	–	inactive	–
CN(C)CCn1cc(CC(=O)O)c2ccccc21	–	inactive	–
CN1CCCC1CCn1cc(C2=C(c3c[nH]c4ccccc34)C(=O)NC2=O)c2ccccc21 (centres undefined)	100	–	–
COc1ccc(CNC(=O)/C(C#N)=C/c2c(C)n(CCN(C)C)c3ccccc23)cc1	254	–	–
CCCCCCNC(=O)/C(C#N)=C/c1c(C)n(CCCN(C)C)c2ccccc12	6.62	–	Activity [3]: Non-toxic; Activity [4]: Active
CCCCCCCCCCCCCCNC(=O)/C(C#N)=C/c1c(C)n(CCN(C)C)c2ccccc12	38	–	–
CCCCCCCCNC(=O)/C(C#N)=C/c1c(C)n(CCN(C)C)c2ccccc12	9.05	–	Activity [3]: Non-toxic; Activity [4]: Active
CCCCCCCCNC(=O)/C(C#N)=C/c1c(C)n(CCCN(C)C)c2ccccc12	3.33	–	Activity [5]: Active; Activity [3]: Non-toxic; Activity [4]: Active; Activity [6]: Active
CCNC(=O)/C(C#N)=C/c1c(C)n(CCCN(C)C)c2ccccc12	–	inactive	–
CCCCNC(=O)/C(C#N)=C/c1c(C)[nH]c2ccccc12	–	inactive	–
CCCCCCCCCCNC(=O)/C(C#N)=C/c1c(C)[nH]c2ccccc12	–	inactive	–
Cc1c(C=O)c2ccccc2n1CCCN(C)C	–	inactive	–
CCCCCCCCNC(=O)/C(C#N)=C/c1cn(CCCN(C)C)c2ccccc12	1.3	–	Activity [5]: Active; viability at 10 µM [7]: > 98%; Activity [3]: Non-toxic; viability at 10 µM [8]: > 98%; Activity [4]: Active
CCCCCCCCCCCCNC(=O)/C(C#N)=C/c1c(C)n(CCN(C)C)c2ccccc12	32	–	–
Cc1[nH]c2ccccc2c1/C=C(\C#N)C(=O)NCc1ccccc1	–	inactive	–
CCCNC(=O)/C(C#N)=C/c1c(C)[nH]c2ccccc12	–	inactive	–
CCCNC(=O)/C(C#N)=C/c1c(C)n(CCN(C)C)c2ccccc12	–	inactive	–
CCNC(=O)/C(C#N)=C/c1c(C)[nH]c2ccccc12	–	inactive	–
Cc1c(/C=C(\C#N)C(=O)NC2CCCCC2)c2ccccc2n1CCN(C)C	300	–	–
CCCCCCCCNC(=O)/C(C#N)=C/c1c(C)[nH]c2ccccc12	–	inactive	–

Source: ChEMBL document CHEMBL1136965, “Inhibition of dynamin mediated endocytosis by the dynoles--synthesis and functional activity of a family of indoles” (J Med Chem, 2009)
